Values after ≈ are worked out from the molar mass of the structure shown.
How the values were obtained:
Assay type in all cases: functional
[1] = tested on: Enterococcus sp.; assay: Antibacterial activity against Enterococcus sp. J14365/08 after 48 hrs by broth microdilution method; conditions: J14365/08, 48 h
How it was run: (§1)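 Broth microdilution following […], with twofold compound dilutions in Mueller-Hinton bouillon. Incubated 24 and 48 h at 35 °C in the dark in a humid atmosphere. MIC (IC80) was taken as ≥80% growth reduction versus control, read visually and photometrically.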

[2] = tested on: Escherichia coli; assay: Antibacterial activity against Escherichia coli CCM 4517 after 24 hrs by broth microdilution method; conditions: CCM 4517, 24 h; how it was run: as §1
[3] = tested on: Escherichia coli; assay: Antibacterial activity against Escherichia coli CCM 4517 after 48 hrs by broth microdilution method; conditions: CCM 4517, 48 h; how it was run: as §1
[4] = tested on: Klebsiella pneumoniae; assay: Antibacterial activity against Klebsiella pneumoniae D11750/08 after 24 hrs by broth microdilution method; conditions: D11750/08, 24 h; how it was run: as §1
[5] = tested on: Klebsiella pneumoniae; assay: Antibacterial activity against Klebsiella pneumoniae D11750/08 after 48 hrs by broth microdilution method; conditions: D11750/08, 48 h; how it was run: as §1
[6] = tested on: Candida albicans; assay: Antifungal activity against Candida albicans ATCC 44859 after 24 hrs by broth microdilution method; conditions: ATCC 44859, 24 h
[7] = tested on: Candida albicans; assay: Antifungal activity against Candida albicans ATCC 44859 after 48 hrs by broth microdilution method; conditions: ATCC 44859, 48 h
[8] = tested on: Candida tropicalis; assay: Antifungal activity against Candida tropicalis 156 after 24 hrs by broth microdilution method; conditions: Candida tropicalis, 156, 24 h
[9] = tested on: Candida tropicalis; assay: Antifungal activity against Candida tropicalis 156 after 48 hrs by broth microdilution method; conditions: Candida tropicalis, 156, 48 h
[10] = tested on: Pichia kudriavzevii; assay: Antifungal activity against Candida krusei E28 after 24 hrs by broth microdilution method; conditions: E28, 24 h
[11] = tested on: Pichia kudriavzevii; assay: Antifungal activity against Candida krusei E28 after 48 hrs by broth microdilution method; conditions: E28, 48 h
[12] = tested on: Nakaseomyces glabratus; assay: Antifungal activity against Candida glabrata 20/I after 24 hrs by broth microdilution method
[13] = tested on: Nakaseomyces glabratus; assay: Antifungal activity against Candida glabrata 20/I after 48 hrs by broth microdilution method
[14] = tested on: Trichosporon beigelii; assay: Antifungal activity against Trichosporon beigelii 1188 after 24 hrs by broth microdilution method; conditions: Trichosporon beigelii, 1188, 24 h
[15] = tested on: Trichosporon beigelii; assay: Antifungal activity against Trichosporon beigelii 1188 after 48 hrs by broth microdilution method; conditions: Trichosporon beigelii, 1188, 48 h
[16] = tested on: Aspergillus fumigatus; assay: Antifungal activity against Aspergillus fumigatus 231 after 24 hrs by broth microdilution method; conditions: Aspergillus fumigatus, 231, 24 h
[17] = tested on: Aspergillus fumigatus; assay: Antifungal activity against Aspergillus fumigatus 231 after 48 hrs by broth microdilution method; conditions: Aspergillus fumigatus, 231, 48 h
[18] = tested on: Lichtheimia corymbifera; assay: Antifungal activity against Absidia corymbifera 272 after 24 hrs by broth microdilution method; conditions: Lichtheimia corymbifera, 272, 24 h
[19] = tested on: Lichtheimia corymbifera; assay: Antifungal activity against Absidia corymbifera 272 after 48 hrs by broth microdilution method; conditions: Lichtheimia corymbifera, 272, 48 h
[20] = tested on: Trichophyton mentagrophytes; assay: Antifungal activity against Trichophyton mentagrophytes after 24 hrs by broth microdilution method
[21] = tested on: Trichophyton mentagrophytes; assay: Antifungal activity against Trichophyton mentagrophytes after 48 hrs by broth microdilution method
[22] = tested on: Mycobacterium tuberculosis; assay: Antimycobacterial activity against drug-sensitive Mycobacterium tuberculosis
[23] = tested on: Mycobacterium avium; assay: Antimycobacterial activity against Mycobacterium avium
[24] = tested on: Mycobacterium kansasii; assay: Antimycobacterial activity against Mycobacterium kansasii
[25] = tested on: Mycobacterium tuberculosis; assay: Antimycobacterial activity against Mycobacterium tuberculosis H37Rv 331/88 after 14 days by micromethod; conditions: H37Rv 331/88, 336 h
How it was run: (§2)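 Micromethod in Sula semisynthetic medium, with compounds added as DMSO solutions at 1000, 500, 250, 125, 62, 32, 16, 8, 4, 2, 1, 0.5, 0.25. Inoculum dilutions: H37Rv 10^-3; M. avium 330/88 10^-5; M. kansasii 235/80 10^-4; M. kansasii 6509/96 10^-5. Incubated at 37 °C, read at 14 and 21 days, and at 7 days for M. kansasii. MIC was the lowest concentration inhibiting growth.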

[26] = tested on: Mycobacterium tuberculosis; assay: Antimycobacterial activity against Mycobacterium tuberculosis H37Rv 331/88 after 21 days by micromethod; conditions: H37Rv 331/88, 504 h; how it was run: as §2
[27] = tested on: Mycobacterium avium; assay: Antimycobacterial activity against multidrug-resistant Mycobacterium avium 330/88 after 14 days by micromethod; conditions: 330/88, 336 h; how it was run: as §2
[28] = tested on: Mycobacterium avium; assay: Antimycobacterial activity against multidrug-resistant Mycobacterium avium 330/88 after 21 days by micromethod; conditions: 330/88, 504 h; how it was run: as §2
[29] = tested on: Mycobacterium kansasii; assay: Antimycobacterial activity against Mycobacterium kansasii 235/80 after 7 days by micromethod; conditions: 235/80, 168 h; how it was run: as §2
[30] = tested on: Mycobacterium kansasii; assay: Antimycobacterial activity against Mycobacterium kansasii 235/80 after 14 days by micromethod; conditions: 235/80, 336 h; how it was run: as §2
[31] = tested on: Mycobacterium kansasii; assay: Antimycobacterial activity against Mycobacterium kansasii 235/80 after 21 days by micromethod; conditions: 235/80, 504 h; how it was run: as §2
[32] = tested on: Mycobacterium kansasii; assay: Antimycobacterial activity against Mycobacterium kansasii 6509/96 after 7 days by micromethod; conditions: 6509/96, 168 h; how it was run: as §2
[33] = tested on: Mycobacterium kansasii; assay: Antimycobacterial activity against Mycobacterium kansasii 6509/96 after 14 days by micromethod; conditions: 6509/96, 336 h; how it was run: as §2
[34] = tested on: Mycobacterium kansasii; assay: Antimycobacterial activity against Mycobacterium kansasii 6509/96 after 21 days by micromethod; conditions: 6509/96, 504 h; how it was run: as §2
[35] = tested on: Staphylococcus aureus; assay: Antibacterial activity against Staphylococcus aureus CCM 4516/08 after 24 hrs by broth microdilution method; conditions: CCM 4516/08, 24 h; how it was run: as §1
[36] = tested on: Staphylococcus aureus; assay: Antibacterial activity against Staphylococcus aureus CCM 4516/08 after 48 hrs by broth microdilution method; conditions: CCM 4516/08, 48 h; how it was run: as §1
[37] = tested on: Staphylococcus aureus; assay: Antibacterial activity against methicillin-resistant Staphylococcus aureus H5996/08 after 24 hrs by broth microdilution method; conditions: H5996/08, 24 h; how it was run: as §1
[38] = tested on: Staphylococcus aureus; assay: Antibacterial activity against methicillin-resistant Staphylococcus aureus H5996/08 after 48 hrs by broth microdilution method; conditions: H5996/08, 48 h; how it was run: as §1
[39] = tested on: Staphylococcus epidermidis; assay: Antibacterial activity against Staphylococcus epidermidis H6966/08 after 24 hrs by broth microdilution method; conditions: H6966/08, 24 h; how it was run: as §1
[40] = tested on: Staphylococcus epidermidis; assay: Antibacterial activity against Staphylococcus epidermidis H6966/08 after 48 hrs by broth microdilution method; conditions: H6966/08, 48 h; how it was run: as §1
[41] = tested on: Enterococcus sp.; assay: Antibacterial activity against Enterococcus sp. J14365/08 after 24 hrs by broth microdilution method; conditions: J14365/08, 24 h; how it was run: as §1

CC(=O)N[C@@H](Cc1ccccc1)C(=O)Oc1cc(Cl)ccc1C(=O)Nc1ccc(C(F)(F)F)cc1
MIC [1]: > 125 µM | MIC [2]: > 125 µM | MIC [3]: > 125 µM | MIC [4]: > 125 µM | MIC [5]: > 125 µM | MIC [6]: > 125 µM | MIC [7]: > 125 µM | MIC [8]: > 125 µM | MIC [9]: > 125 µM | MIC [10]: 62.5 µM (≈ 31.6 µg/mL) | MIC [11]: > 125 µM | MIC [12]: > 125 µM | MIC [13]: > 125 µM | MIC [14]: 125 µM (≈ 63.1 µg/mL) | MIC [15]: > 125 µM | MIC [16]: 62.5 µM (≈ 31.6 µg/mL) | MIC [17]: > 125 µM | MIC [18]: 62.5 µM (≈ 31.6 µg/mL) | MIC [19]: > 125 µM | MIC [20]: 125 µM (≈ 63.1 µg/mL) | MIC [21]: > 125 µM | MIC [22]: 1 µM (≈ 0.505 µg/mL) | MIC [23]: 1 µM (≈ 0.505 µg/mL) | MIC [24]: 1 µM (≈ 0.505 µg/mL) | MIC [25]: 8 µM (≈ 4.04 µg/mL) | MIC [26]: 16 µM (≈ 8.08 µg/mL) | MIC [27]: 16 µM (≈ 8.08 µg/mL) | MIC [28]: 32 µM (≈ 16.2 µg/mL) | MIC [29]: 4 µM (≈ 2.02 µg/mL) | MIC [30]: 4 µM (≈ 2.02 µg/mL) | MIC [31]: 4 µM (≈ 2.02 µg/mL) | MIC [32]: 4 µM (≈ 2.02 µg/mL) | MIC [33]: 8 µM (≈ 4.04 µg/mL) | MIC [34]: 8 µM (≈ 4.04 µg/mL) | MIC [35]: 125 µM (≈ 63.1 µg/mL) | MIC [36]: > 125 µM | MIC [37]: 125 µM (≈ 63.1 µg/mL) | MIC [38]: > 125 µM | MIC [39]: 125 µM (≈ 63.1 µg/mL) | MIC [40]: > 125 µM | MIC [41]: 125 µM (≈ 63.1 µg/mL)

— ChEMBL document CHEMBL1629494, “New amino acid esters of salicylanilides active against MDR-TB and other microbes” (Eur J Med Chem, 2010)
